Published values of several laboratories.
Protocols differ between the studies behind these lines.
Cnr2: Cannabinoid receptor 2 (Cnr2, Mus musculus, UniProt P47936)
G protein-coupled receptor 88: G protein-coupled receptor 88 (Homo sapiens, UniProt Q9GZN0)
mreB: mreB (Escherichia coli, UniProt P0A9X4)
pol: pol (Feline immunodeficiency virus, UniProt P16088)
CTSL: Procathepsin L (CTSL, Homo sapiens, UniProt P07711)

CCOC(=O)[C@](CC)(CCC[S+]([O-])CCOCCOCCNC(=O)OC(C)(C)C)NC(=O)c1ccc(C2CC2)c(Cc2ccc(F)cc2)n1 (stereo partly drawn)
Ki (Cnr2; ligand displacement, radioligand; cell membranes): 90 nM

CC[C@@H](C)COc1ccc([C@@H](CO)C(=O)N[C@H](C)c2ccccc2)cc1
EC50 (G protein-coupled receptor 88; cAMP, agonist, TR-FRET): 3090 nM

CCOC(=O)C(CC)(CCCSCCOCCOCCOCCNC(=O)OC(C)(C)C)NC(=O)c1ccc(C2CC2)c(Cc2ccc(F)cc2)n1 (stereo not drawn)
Ki (Cnr2; ligand displacement, radioligand; cell membranes): 117 nM

NC1CCCCc2c1[nH]c1ccc(Cl)c(Cl)c21 (stereo not drawn)
IC50 (mreB; ATPase activity, inhibitor, absorbance): 25000 nM

Cc1ccnc2c1NC(=O)c1cccnc1N2C1CC1
IC50 (pol; enzyme activity, inhibitor): 1400 nM

CC(C)C[C@H](NC(=O)[C@H]1O[C@@H]1C(=O)O)C(=O)NCCCCN=C(N)N
IC50 (CTSL; enzyme activity, inhibitor): 0.238 nM

NC(=O)[C@@H]1CC(F)(F)CN1C(=O)c1ccc(N2CC(F)(F)C2)c(OCC2CC2)n1
Ki (Cnr2; ligand displacement, radioligand; cell membranes): 189 nM

Cc1cc(SCc2sc(-c3ccc(C(F)(F)F)c(F)c3)nc2C)ccc1OCC(=O)O
IC50 (Thyroid hormone receptor beta (THRB, Homo sapiens, UniProt P10828); reporter gene, antagonist, luciferase): 25800 nM

C[C@]12CC[C@@H]3c4ccc(O)cc4CC[C@H]3[C@@H]1CC[C@@H]2O
Kd (Protein disulfide-isomerase (P4HB, Homo sapiens, UniProt P07237); binding, radioligand): 1500 nM

Cc1nc([C@@](C)(CC2CC2)NC(=O)c2cc(OCC(F)(F)F)c(C3CC3)cn2)no1
EC50 (Cnr2; cAMP, agonist): 3 nM

O=P(O)(O)Oc1cccc(OP(=O)(O)O)c1
IC50 (Signal transducer and activator of transcription 5B, SH2 (STAT5B, Homo sapiens, UniProt P51692); ligand displacement, FP): 55000 nM

NCCCNC1CCCCc2c1[nH]c1ccc(Br)cc21 (stereo not drawn)
IC50 (mreB; ATPase activity, inhibitor, absorbance): 25000 nM

Cc1cc(/C=C/C#N)cc(C)c1Nc1ccnc(Nc2ccc(C#N)cc2)n1
IC50 (pol; enzyme activity, inhibitor): 50.9 nM

CC(C)C[C@H]1C(=O)N2CCC[C@H]2[C@]2(O)O[C@](NC(=O)[C@@H]3C=C4c5cccc6[nH]cc(c56)C[C@H]4N(C)C3)(C(C)C)C(=O)N12
IC50 (Solute carrier organic anion transporter family member 1B3 (SLCO1B3, Homo sapiens, UniProt Q9NPD5); transporter uptake, inhibitor, fluorescence; CHO; 30 min, pH 7.4): 2200 nM

CCCC#Cc1ccc([C@@H](CO)C(=O)N[C@H](C)c2ccccc2)cc1
EC50 (G protein-coupled receptor 88; cAMP, agonist, TR-FRET): 204 nM

Cc1nonc1Cn1nnc2c(N3CC[C@H](O)C3)nc(C(C)(C)C)nc21
Ki (Cnr2; ligand displacement, radioligand; cell membranes): 61 nM

O=C(NCc1ccc(F)cc1)c1cccc(Nc2ccc(-c3ccccc3)nn2)c1
IC50 (Anoctamin-2 (ANO2, Homo sapiens, UniProt Q9NQ90); ion flux, inhibitor): 8200 nM

CC(N)c1cc2cc(Br)ccc2[nH]1 (stereo not drawn)
IC50 (mreB; ATPase activity, inhibitor, absorbance): 120000 nM

CCOC(=O)C(CC)(CCCSCCOCCOCCOCCOCCNC(=O)OC(C)(C)C)NC(=O)c1ccc(C2CC2)c(Cc2ccc(F)cc2)n1 (stereo not drawn)
EC50 (Cnr2; cAMP, agonist): 31 nM

COC(=O)[C@H](CCC(=O)Nc1cccc2c1ccn2Cc1cccc(C(N)=O)c1)NC(=O)OCc1ccccc1
IC50 (NAD-dependent protein deacetylase sirtuin-1 (SIRT1, Homo sapiens, UniProt Q96EB6); enzyme activity, inhibitor): 67000 nM

O=[As](O)(O)c1ccc(Cc2ccc([As](=O)(O)O)cc2)cc1
Ki (Autotaxin (ENPP2, Homo sapiens, UniProt Q13822); enzyme activity, inhibitor, absorbance; pH 8): 26 nM

CC(C)C[C@@H]1C(=O)N[C@H]([C@@H](C)O)C(=O)N[C@H](C)[C@@H](C)C(=O)O[C@@H](Cc2ccccc2)C(=O)N(C)[C@@H](C(C)C)C(=O)N2CCC[C@H]2C(=O)N(C)[C@H](Cc2ccccc2)C2=N[C@@H](CS2)C(=O)N[C@H](C)C2=N[C@@H](CS2)C(=O)N1C
IC50 (CTSL; enzyme activity, inhibitor): 21300 nM

CCCCNNC(=O)c1ccc(Br)cc1
IC50 (Histone deacetylase 4 (HDAC4, Homo sapiens, UniProt P56524); enzyme activity, inhibitor, fluorescence): > 100000 nM

CCOC(=O)C(CC)(CCCSCCOCCOCCNc1ccc([N+](=O)[O-])c2nonc12)NC(=O)c1ccc(C2CC2)c(Cc2ccc(F)cc2)n1 (racemic)
EC50 (Cnr2; cAMP, agonist): 102 nM
